We go through eight molecules from ChEMBL document CHEMBL2407056, “3-(Oxazolo[4,5-b]pyridin-2-yl)anilides as a novel class of potent inhibitors for the kinetoplastid Trypanosoma brucei, the causative agent for human African trypanosomiasis” (Eur J Med Chem, 2013).

Structures are written as SMILES. ≈ marks a conversion by molar mass, not a printed value.

One series deals with Plasmodium falciparum. In words: Antimicrobial activity against Plasmodium falciparum NF54 infected in human RBC after 48 hrs by [3H]hypoxanthine incorporation assay. The format is functional, organism-based. Put shortly:
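Erythrocytic stage, drug-sensitive strain, in hypoxanthine-free RPMI 1640 with HEPES, NaHCO3, neomycin, Albumax, human A+ red cells at 2.5% haematocrit, 0.3% parasitaemia. Eleven 3-fold dilutions from 100 to 0.002 µg/mL; 37 °C, 4% CO2/3% O2/93% N2. ³H-hypoxanthine added at 48 h, further 24 h, then harvested and scintillation-counted. IC50 by linear regression; chloroquine control.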

The test system of another series is L6. Briefly: Cytotoxicity against rat L6 cells after 70 hrs by Alamar blue assay. It is filed as cell-based. The note with it: L6, 70 h. Put shortly: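 4000 L-6 cells per well in RPMI 1640 with L-glutamine and 10% FBS. Eleven 3-fold dilutions from 100 to 0.002 µg/mL for 70 h; Alamar Blue 2 h, fluorescence at ex 536/em 588 nm. IC50 by linear regression from sigmoidal curves; podophyllotoxin control.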
In general terms: Alamar Blue is a resazurin reagent that responds to reducing activity.

The subject of series [1] is Leishmania donovani. Briefly: Antimicrobial activity against Leishmania donovani amastigote form infected in mouse peritoneal macrophage after 96 hrs by Giemsa staining method. The format is functional, organism-based. Put shortly:
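Mouse peritoneal macrophages (4×10⁴/well, RPMI 1640 + 10% heat-inactivated FBS) infected after 24 h with 1.2×10⁵ axenic amastigotes; free parasites removed at 4 h, drug dilutions added next day. After 96 h, methanol fixation and 10% Giemsa staining; infected and non-infected macrophages counted, % reduction in parasite burden vs controls, IC50 by linear regression; miltefosine control.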

Series [2] relates to Leishmania donovani. In words: Antimicrobial activity against Leishmania donovani MHOM/ET/67/L82 amastigote form after 70 hrs by Alamar blue assay. It is filed as functional, organism-based. The note with it: MHOM/ET/67/L82, 70 h. Put shortly:
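Axenic amastigotes grown at 37 °C in SM medium pH 5.4 with 10% heat-inactivated FBS, 5% CO2; 10⁵ parasites per well exposed to eleven 3-fold dilutions (100 to 0.002 µg/mL) for 70 h. Alamar Blue (resazurin) added for 2–4 h, fluorescence read at ex 536/em 588 nm. IC50 by linear regression from sigmoidal curves; miltefosine control.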

The subject of a further series is Trypanosoma cruzi. In words: Antitrypanosomal activity against Trypanosoma cruzi Tulahuen C2C4 amastigotes infected in rat L6 cells after 96 hrs by beta-galactosidase reporter gene assay. The format is functional, organism-based. As to conditions: Tulahuen C2C4, L6, 96 h. Put shortly: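 L-6 cells (2000/well, RPMI 1640 + 10% FBS, 2 mM L-glutamine) infected after 24 h with 5000 LacZ-expressing trypomastigotes. At 48 h the medium was replaced with eleven 3-fold drug dilutions (100 to 0.002 µg/mL). After 96 h, CPRG/Nonidet substrate added, colour read at 540 nm after 2–6 h. IC50 by linear regression from sigmoidal curves; benznidazole control.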
A general note: In a reporter assay the amount or activity of a reporter protein is the signal.

Series [3] is described as follows: Selectivity index, ratio of IC50 for HEK293 cells to IC50 for Trypanosoma brucei brucei 427 bloodstream form. As to conditions: human, read-out: Ratio IC50. It is filed as toxicity, cell-based. Put shortly: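 HEK293 cells (55 µL of 72,727 cells/mL in DMEM + 10% FCS) in 384-well plates, 24 h at 37 °C/5% CO2. Drug diluted 1:21 from DMSO, final 83.34 to 0.0004 µM, 48 h. […] SI relative to T. b. brucei.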

For series [4], the system named is Trypanosoma brucei rhodesiense. Briefly: Antitrypanosomal activity against Trypanosoma brucei rhodesiense STIB 900 bloodstream form after 70 hrs by Alamar blue assay. It is filed as functional, organism-based. As to conditions: STIB 900, 70 h. Put shortly: (§1)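 Bloodstream forms (4×10³/well) in MEM with 25 mM HEPES, extra glucose, non-essential amino acids, 0.2 mM 2-mercaptoethanol, 1 mM pyruvate and 15% heat-inactivated horse serum. Eleven 3-fold dilutions from 100 to 0.002 µg/mL, 70 h at 37 °C/5% CO2; Alamar Blue 2 h, fluorescence at ex 536/em 588 nm; IC50 by linear regression; melarsoprol control. SI relative to L6 cells.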

For series [5], the system named is Trypanosoma brucei brucei. In words: Antitrypanosomal activity against Trypanosoma brucei brucei 427 bloodstream form after 48 hrs by Alamar blue assay. It is filed as functional, organism-based. The note with it: Trypanosoma brucei, 427, 48 h. In short, it runs like this: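 Bloodstream parasites in 384-well plates, 24 h preincubation at 37 °C/5% CO2. DMSO dilutions diluted 1:21 in DMEM and added to give final 41.67 to 0.0004 µM; 48 h incubation. 70% Alamar Blue in HMI-9 + 10% FCS added, 2 h at 37 °C then 22 h at room temperature; read at ex 535/em 590 nm.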

A short description of series [6]: Intrinsic clearance in human liver microsomes at 1 uM after 60 mins by LC-MS analysis. The format is ADME, Microsome. The note with it: read-out: CLH. In short, it runs like this:
(§2)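 Compound at 1 µM final (1 in 500 dilution of stock) incubated at 37 °C with human liver microsomes in 0.1 M phosphate buffer pH 7.4, 0.4 mg/mL protein. First-order depletion rate from exponential decay fit used to derive in vitro CLint and half-life; predicted hepatic extraction ratio from scaled CLint with liver blood flow 20.7 mL/min/kg.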

Series [7] in a line: Kinetic solubility of the compound in phosphate buffer at pH 6.5 by nephelometry. The format is physicochemical. The note with it: read-out: Kinetic_solubility. Put shortly: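 DMSO stocks spiked into pH 6.5 phosphate buffer or 0.01 M HCl (about pH 2.0), final DMSO 1% (v/v). Solubility range determined by nephelometry.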
Series [8] in a line: Half life in human liver microsomes at 1 uM by LC-MS analysis. It is filed as ADME, Microsome. Put shortly:
as §2
(In general: Microsomes from liver hold many membrane-bound enzymes, among them those of drug oxidation.)

A short description of series [9]: Partition coefficient, log D of the compound at pH 7.4 by HPLC analysis. The note with it: octanol/water. It is filed as physicochemical. In short, it runs like this: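 Chromatographic gradient HPLC: mobile phase 50 mM ammonium acetate pH 7.4 (or ammonium formate pH 3.0) with an acetonitrile gradient of 0–100% over 10 min; UV detection at 220 and 254 nm.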

Series [10] is described as follows: Kinetic solubility of the compound in phosphate buffer at pH 2 by nephelometry. The format is physicochemical. The note with it: read-out: Kinetic_solubility.
Series [11] is described as follows: Selectivity index, ratio of IC50 for rat L6 cells to IC50 for Trypanosoma cruzi Tulahuen C2C4 amastigote stage. It is filed as toxicity, cell-based. As to conditions: read-out: Ratio IC50.
Series [12] can be described thus: Selectivity index, ratio of IC50 for rat L6 cells to IC50 for Trypanosoma brucei rhodesiense STIB 900 bloodstream form. As to conditions: read-out: Ratio IC50. It is filed as toxicity, cell-based. In short, it runs like this:
as §1

In the case of `CCN(CC)CCCC(C)Nc1ccnc2cc(Cl)ccc12` (centres undefined) [CHLOROQUINE], a half-maximal effect with Plasmodium falciparum (EC50) was put at 0.006 µM.
Turning to `O=C(Nc1ccc(Cl)c(-c2nc3ncccc3o2)c1)c1cscn1`, the IC50 with L6 was 235 µM; in the series with Leishmania donovani [1] it was above 84 µM; in the series on Leishmania donovani [2] it was 4.8 µM; in the series on Plasmodium falciparum it was 7.7 µM; with Trypanosoma cruzi, 2.3 µM; in [4] it was 1.1 µM. This molecule also had an IC50 in series [5] of 1.8 µM. Moreover, the selectivity ratio in series [3] was found to be 39.
`O=C(Nc1ccc(Cl)c(-c2nc3ncccc3o2)c1)c1ccco1`: the microsomal CLint at 1 µM in series [6] was found to be 258 µL/min/mg. The solubility kinetic in [7] and in series [10] was 1.6 µg/mL (≈ 4.71 µM) throughout. The molecule also returned a half-life at 1 µM in series [8] of 7 min. The molecule further registered a logD in series [9] of 2.7. For the same molecule, the half-maximal inhibitory concentration (IC50) stood at 23 µM in the series on L6; 1.8 µM with Leishmania donovani [2]; 7.8 µM with Plasmodium falciparum; 0.23 µM in the series with Trypanosoma cruzi; 0.59 µM in series [4]; 0.22 µM in series [5]. The selectivity ratio in [11] is 99; in [12], 39; in [3], above 345.
Molecule `COc1cc([C@@H]2c3cc4c(cc3[C@H](O)[C@H]3COC(=O)[C@H]23)OCO4)cc(OC)c1OC` [PODOFILOX] displayed an EC50 in the series with L6 of 0.017 µM.
For `O=C(Nc1ccc(Cl)c(-c2nc3ncccc3o2)c1)c1ccccc1`, the IC50 came to 51 µM in the series on L6; 37 µM with Leishmania donovani [1]; 6.1 µM in the series with Leishmania donovani [2]; 6.9 µM in the series with Plasmodium falciparum; 2.9 µM in the series with Trypanosoma cruzi; 4.2 µM in [4]. The molecule further came in with an IC50 in series [5] of 1.5 µM. In addition, in series [3], the selectivity ratio came out at 54.
For the molecule `O=C(Nc1ccc(Cl)c(-c2nc3ncccc3o2)c1)c1ccoc1`, the IC50 in the series with L6 came out at 65 µM; in the series with Leishmania donovani [1] it was 12 µM; with Leishmania donovani [2] it was 0.34 µM; in the series with Plasmodium falciparum it was 4.9 µM; in the series on Trypanosoma cruzi it was 0.26 µM; in [4] it was 0.091 µM. The molecule further displayed an IC50 in series [5] of 0.3 µM. In addition, the figures for the selectivity ratio in [12] and in series [3] were above 700 and 160, respectively.
As for `O=C(Cn1ccnc1[N+](=O)[O-])NCc1ccccc1` [BENZNIDAZOLE], the EC50 in the series with Trypanosoma cruzi stood at 1.46 µM.
Regarding `CCCCCCCCCCCCCCCCOP(=O)([O-])OCC[N+](C)(C)C` [MILTEFOSINE], the results for the EC50 with Leishmania donovani [1] and with Leishmania donovani [2] were 1.67 µM and 0.49 µM, respectively.

As a reminder, the EC50 is the concentration that produces a half-maximal response. Low readings indicate greater potency, high ones weaker potency. Broadly, the IC50 is the concentration needed to halve the response being measured. Higher therefore signals a need for much substance. Usually half-life stands for the time in which the quantity being followed falls by half. Low values mean rapid decline, high ones slow decline. The term logD denotes lipophilicity at a set pH, counting ionised and neutral species.
